Test results published in PMC11844196 (Journal of Experimental Pharmacology, 2025).

Legend:
MDA-MB-231 cells = assay: PrestoBlue cytotoxicity assay; format: cell-based; conditions: Homo sapiens, MDA-MB-231, 24 h, read-out: IC50 Value MDA-MB-231
Method in brief: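 Cells plated at 10,000 cells/well and incubated 24 h at 37°C, 5% CO2. MCF 10A were grown in MEBM to 70–80% confluency. Treated for 24 h with eight concentrations (250, 125, 62.5, 31.25, 15.625, 7.8125, 3.9, 1.95 µg/mL) in three parallel experiments, with cisplatin as positive control.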

MCF7 cells = assay: Cell morphology after treatment; format: cell-based, human

CC[C@H](CC[C@@H](C)[C@H]1CC[C@H]2[C@@H]3CC=C4C[C@@H](O)CC[C@]4(C)[C@H]3CC[C@]12C)C(C)C [β-sitosterol]
IC50 (MDA-MB-231 cells): > 250 µg/mL
Cell morphology (apoptosis signs) (MCF7 cells): cell blebbing indicative of apoptotic process
